Screening data: PubChem BioAssay, several laboratories
APJ antag: antagonists of human apelin receptor APJ, primary screen, CHO-K1 cells, beta-arrestin complementation, luminescence | P35414 | inhibition, % at 20 µM | actives 0.32% (n = 330,000) | AID 2521, 2010;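 active = inhibition above about 40% at 20 µM, limit read from the data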;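 note: cells challenged with 10 nM apelin-13 agonist together with compound; plate controls were apelin-13 plus DMSO wells for no effect and DMSO wells lacking apelin-13 for full effect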
APJ ag: agonists of human apelin receptor APJ, primary screen, CHO-K1 cells, PathHunter beta-arrestin, luminescence | P35414 | 0% DMSO wells, 100% apelin | activation, % at 20 µM | actives 0.11% (n = 330,000);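 active = activation more than six SD over the plate average, tested at 20 µM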;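 note: 0% = DMSO alone and 100% = apelin-13 at 10 nM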
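Test system: CHO-K1 APJ beta-arrestin complementation cell line | Compound: Single test compound dose, 20 µM final, 1% DMSO | Incubation: Compound 90 min 25 °C, reagent 1 h | Measured by: beta-gal luminescence | Read-out basis: APJ–arrestin association signal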
PKA-R2B act: activators of PKA-R2B holoenzyme, primary screen, biochemical, fluorescence polarization, Cy5-IP20, human. PKA-R2B holoenzyme dissociation; R2B truncated from residue 108, S112A mutant; 0% DMSO only, 100% 113 µM cGMP. activation, % at 11.4 µM. actives 0.079% (n = 340,000). cAMP-dependent protein kinase catalytic subunit beta (Homo sapiens) + cAMP-dependent …;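 active = activation above a cutoff set at the mean over all compounds plus 3 SD, cut at about 18% in these data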;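 note: higher means more holoenzyme dissociation and a rise in polarization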
CXCR6 inh: CXCR6 receptor inhibitors, primary screen, cell-based, beta-arrestin, luminescence, CHO-K1 PathHunter, 1536-well | actives 0.36% (n = 360,000) | inhibition, % at 20 µM | AID 602244, 2012; in the data active = inhibition above about 34%, passing the limit was not always enough;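 note: antagonist mode with CXCL16 agonist at 10 nM final; 0% = 10 nM CXCL16 with DMSO and 100% = unstimulated wells without agonist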
Target sequence (O00574 whole entry, looked up): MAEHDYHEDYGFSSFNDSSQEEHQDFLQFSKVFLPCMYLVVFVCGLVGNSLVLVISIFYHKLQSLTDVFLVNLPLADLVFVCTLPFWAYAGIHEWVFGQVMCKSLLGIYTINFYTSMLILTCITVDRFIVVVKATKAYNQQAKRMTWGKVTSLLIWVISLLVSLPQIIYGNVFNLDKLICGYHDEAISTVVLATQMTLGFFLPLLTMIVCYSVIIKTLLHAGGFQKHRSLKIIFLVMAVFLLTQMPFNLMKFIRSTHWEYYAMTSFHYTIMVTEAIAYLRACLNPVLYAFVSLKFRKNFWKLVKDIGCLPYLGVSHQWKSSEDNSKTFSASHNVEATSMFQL
CCR6 antagonist: CCR6 receptor antagonists, primary screen, cell-based, CHO-K1, luminescence, beta-arrestin, uHTS. C-C chemokine receptor type 6 (Homo sapiens), P51684. CHO-K1 CCR6 PathHunter beta-arrestin, CCL20-stimulated. inhibition, % at 20 µM. actives 0.49% (n = 340,000). AID 493098, 2011;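 active = compounds whose inhibition of the agonist-driven luminescence signal at 20 µM reaches about 50%, limit read from the data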;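 note: cells stimulated with CCL20 at 14 nM final; plate controls were DMSO with CCL20 for no effect and DMSO without agonist for full effect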
PKA-R1A activ: activators of PKA-R1A holoenzyme, primary screen, biochemical, fluorescence polarization, Cy5-IP20, bovine R1A, mouse PKAc | PKA-R1A dissociation; scaled: DMSO 0%, 113 µM cGMP 100% | cAMP-dependent protein kinase type I-alpha regulatory subunit (Bos taurus) + … | activation, % at 11.4 µM | AID 504707, 2011 | actives 0.083% (n = 340,000);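 active = percent activation above the mean of all tested compounds plus 3 SD, cut at about 19% in these data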;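 note: higher means more PKAc released from R1A so a rise in polarization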
R2B FP artifact: fluorescence polarization artefacts, biochemical, artefact control for PKA-R2B activator project. activation, % at 11.4 µM. AID 504796, 2011. shares compounds with PKA-R2B act. FP artifact counterscreen. actives 6% (n = 270); in the data active = activation above about 20%;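 note: Cy5 labelled IP20 peptide probe with compound but no PKA protein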
PKA-R2B act conf: activators of PKA-R2B holoenzyme, confirmation, biochemical, fluorescence polarization, human. shares compounds with PKA-R2B act. PKA-R2B complex, activation. activation, % at 11.4 µM. actives 9% (n = 270). AID 504797, 2011; in the data active = activation above about 19%
R1A FP artifact: FP signal interference without PKA proteins, confirmation, artefact control for PKA-R1A activator project, biochemical, fluorescence polarization, triplicate | shares compounds with PKA-R1A activ | Cy5-IP20 peptide alone, fluorescence polarization artifact counterscreen | activation, % at 11.4 µM | actives 7% (n = 280) | AID 504799, 2011;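 active = mean activation over triplicate runs exceeds the adjusted cutoff derived for the parent primary screen, cut at about 19% in these data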;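 note: no PKA protein present so any polarization rise reflects compound interference; 0% = tracer peptide mix alone and 100% = mix with added PKA catalytic subunit; higher means stronger polarization artifact and likely false positive in parent screen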
PKA-R1A confirm: activators of PKA-R1A holoenzyme, confirmation, biochemical, fluorescence polarization, Cy5-IP20, triplicate. shares compounds with PKA-R1A activ. PKA-R1A holoenzyme dissociation. activation, % at 11.4 µM. actives 9% (n = 280). AID 504800, 2011;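 active = mean activation over replicate wells exceeds the adjusted hit threshold taken from the earlier primary screen, cut at about 20% in these data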;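 note: 0% = holoenzyme mix with DMSO only and 100% = cGMP-activated control wells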
CXCR6 antag conf: CXCR6 receptor antagonists, confirmation, cell-based, single concentration, beta-arrestin, luminescence; shares compounds with CXCR6 inh; CHO-K1 CXCR6 PathHunter beta-arrestin; inhibition, % at 20 µM; actives 65% (n = 700); AID 602409, 2012;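 active = mean inhibition over four retests above 40%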;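 note: receptor stimulated with 10 nM CXCL16 agonist; beta-galactosidase fragment complementation upon beta-arrestin recruitment to receptor; plate controls were CXCL16 plus DMSO for no effect and DMSO without CXCL16 for full effect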
* marks the source's active call; other numbers are inactive results; nt = no result given; ! = repeats disagree. Most compounds without a hit are left out; they make up all but 0.88% or so of the library.

SMILES | APJ antag | APJ ag | PKA-R2B act | CXCR6 inh | CCR6 antagonist | PKA-R1A activ | R2B FP artifact | PKA-R2B act conf | others
O=[N+]([O-])c1c(Cl)c(Cl)c(Cl)c(Cl)c1Cl | nt | nt | -6 | -17 | -11 | -9 | nt | nt
Cc1ccnc(NC(=O)CCCc2ccc(N(CCCl)CCCl)cc2)n1 | nt | nt | 5 | 6 | 10 | 5 | nt | nt
Cc1ccc(/C=C2/C(=O)NC(=O)N(CCc3ccc(F)cc3)C2=O)o1 | -9 | 8 | 24* | -13 | 20 | 8 | 2 | 4
Oc1ccc2c3c1O[C@H]1[C@@H](O)CC[C@@]4(O)[C@@H](C2)N(CC2CCC2)CC[C@]314 | 18 | -3 | 19*! | 6 | -1 | -9 | 5 | 3
CNC1(c2ccc(F)cc2)CCCCC1 | nt | nt | 11 | 5 | -5 | 11 | nt | nt
Cc1c(N=Nc2c(O)[nH]c(=S)[nH]c2=O)c(=O)n(-c2ccccc2)n1C | 14 | 1 | 4 | 52* | 44 | 14 | nt | nt | CXCR6 antag conf=52*
CC(Cc1ccccc1)N(C)CC1C(=O)C2CCC1C2 (stereo not drawn) | nt | nt | -3 | 4 | 6 | -12 | nt | nt
N#CCCn1cc(C=C2C(=O)NC(=O)NC2=O)c(-c2ccccc2)n1 | -12 | -2 | 19* | 6 | 2 | 10 | 5 | 2
CCOP(=O)(OCC)C(NC(=O)c1ccccc1Cl)=C(Cl)Cl | 3 | 0 | 19* | -1 | -4 | 14 | 7 | 0
O=C(O)c1cccc2c1NC(C(=O)O)C1CC(Sc3ccccc3[N+](=O)[O-])C(Cl)C21 (stereo not drawn) | nt | nt | 22* | 14 | 23 | 5 | 24* | 15
C#CCN(C)C(C)Cc1ccccc1 (stereo not drawn) | -12 | 0 | 19* | 6 | 0 | -8 | 1 | 2
CC(C)(C#CC(=O)O)OOC(c1ccccc1)(c1ccccc1)c1ccccc1 | 15 | -5 | -1 | 5 | -2 | -1 | nt | nt
COCCNC(=O)CN1C(=O)CN=C(c2ccccc2)c2ccccc21 | 3 | -2 | -6 | 5 | 16 | 1 | nt | nt
CCCn1cc(CN2CCCC(C(=O)c3cccc(OC)c3)C2)c(C)n1 (stereo not drawn) | -9 | -4 | 21* | 2 | 7 | 8 | 2 | 1
O=C1NC(=S)NC(=O)C1=Cc1cccn1-c1ccc(O)cc1 | nt | nt | 2 | 7 | 23 | 21* | nt | nt | R1A FP artifact=4;PKA-R1A confirm=1
CCOP(=O)(C(NC(=O)c1ccccc1Cl)=C(Cl)Cl)c1ccccc1 (stereo not drawn) | 1 | 3 | -1 | 0 | -11 | 8 | nt | nt
NP(=O)(OCCCCc1ccccc1)Oc1ccccc1Cl (stereo not drawn) | 5 | 2 | -4 | -9 | 2 | 2 | nt | nt
Nc1cc(Cl)c2nonc2c1[N+](=O)[O-] | nt | nt | -1 | 46* | 46 | -4 | nt | nt | CXCR6 antag conf=58*
O=C1C=CC(=O)C2C1C1(Cl)C(Cl)=C(Cl)C2(Cl)C1(Cl)Cl (stereo not drawn) | nt | nt | 3 | -18 | 11 | -17 | nt | nt
CCn1cc(CN2CCCC(C(=O)c3cccc(OC)c3)C2)c(C)n1 (stereo not drawn) | 1 | -2 | 2 | 0 | 13 | 5 | nt | nt
